Test results reported in ChEMBL document CHEMBL1268843, “Synthesis, NMR characterization and divergent biological actions of 2'-hydroxy-ceramide/dihydroceramide stereoisomers in MCF7 cells” (Bioorg Med Chem, 2010).

Columns and labels:
MCF7 [1] = experiment: Metabolic stability in human MCF7 cells assessed as cellular dihydroceramide levels at up to 10 uM after 24 hrs by LC-MS/MS analysis; assay type: ADME, cell-based; conditions: mcf7, 24 h
In short: (§1)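 MCF7 cells grown in parallel with proliferation sets, treated with compound in ethanol (<0.1%) for 24 h (or time course at 10 μM); Bligh & Dyer lipid extracts analysed by LC-MS/MS on triple quadrupole in positive-ion MRM; quantified against spiked-matrix calibration curves with internal standard, linear regression; levels normalized to phospholipid (pmol/nmol Pi), compared with control cells.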

MCF7 [2] = experiment: Metabolic stability in human MCF7 cells assessed as cellular dihydroceramide levels at 40 uM after 24 hrs by LC-MS/MS analysis; assay type: ADME, cell-based; conditions: mcf7, 24 h; in short: as §1
MCF7 [3] = experiment: Metabolic stability in human MCF7 cells assessed as cellular C16-dihydroceramide levels after 24 hrs by LC-MS/MS analysis; assay type: ADME, cell-based; conditions: mcf7, 24 h; in short: as §1
MCF7 [4] = experiment: Metabolic stability in human MCF7 cells assessed as cellular dihydrsphingosine levels at 40 uM after 24 hrs by LC-MS/MS analysis relative to control; assay type: ADME, cell-based; conditions: mcf7, 24 h; in short: as §1
MCF7 [5] = experiment: Antiproliferative activity against human MCF7 cells after 24 hrs by trypan blue exclusion assay; assay type: functional, cell-based; conditions: MCF7, 24 h
MCF7 [6] = experiment: Metabolic stability in human MCF7 cells assessed as C18-ceramide levels at 20 uM after 24 hrs by LC-MS/MS analysis relative to control; assay type: ADME, cell-based; conditions: mcf7, 24 h; in short: as §1
MCF7 [7] = experiment: Metabolic stability in human MCF7 cells assessed as C14-ceramide levels at 20 uM after 24 hrs by LC-MS/MS analysis relative to control; assay type: ADME, cell-based; conditions: mcf7, 24 h; in short: as §1
MCF7 [8] = experiment: Metabolic stability in human MCF7 cells assessed as C16-ceramide levels at 20 uM after 24 hrs by LC-MS/MS analysis relative to control; assay type: ADME, cell-based; conditions: mcf7, 24 h; in short: as §1
MCF7 [9] = experiment: Metabolic stability in human MCF7 cells assessed as C24:1-ceramide levels at 20 uM after 24 hrs by LC-MS/MS analysis relative to control; assay type: ADME, cell-based; conditions: mcf7, 24 h; in short: as §1
MCF7 [10] = experiment: Metabolic stability in human MCF7 cells assessed as C24-ceramide levels at 20 uM after 24 hrs by LC-MS/MS analysis relative to control; assay type: ADME, cell-based; conditions: mcf7, 24 h; in short: as §1
MCF7 [11] = experiment: Antiproliferative activity against human MCF7 cells assessed as inhibition of cell growth at 10 uM after 24 hrs by trypan blue exclusion assay; assay type: functional, cell-based
MCF7 [12] = experiment: Metabolic stability in human MCF7 cells assessed as ceramide species levels at up to 5 uM after 24 hrs by LC-MS/MS analysis; assay type: ADME, cell-based; conditions: mcf7, 24 h; in short: as §1
MCF7 [13] = experiment: Metabolic stability in human MCF7 cells assessed as C18-ceramide levels at 10 uM after 24 hrs by LC-MS/MS analysis relative to control; assay type: ADME, cell-based; conditions: mcf7, 24 h; in short: as §1
MCF7 [14] = experiment: Metabolic stability in human MCF7 cells assessed as C14-ceramide levels at 10 uM after 24 hrs by LC-MS/MS analysis relative to control; assay type: ADME, cell-based; conditions: mcf7, 24 h; in short: as §1
MCF7 [15] = experiment: Metabolic stability in human MCF7 cells assessed as C16-ceramide levels at 10 uM after 24 hrs by LC-MS/MS analysis relative to control; assay type: ADME, cell-based; conditions: mcf7, 24 h; in short: as §1
MCF7 [16] = experiment: Metabolic stability in human MCF7 cells assessed as cellular ceramide levels at 10 uM after up to 30 hrs by LC-MS/MS analysis; assay type: ADME, cell-based; conditions: mcf7, 30 h; in short: as §1
MCF7 [17] = experiment: Metabolic stability in human MCF7 cells assessed as endogenous 2-OH-ceramide levels at 2.5 to 20 uM after 24 hrs by LC-MS/MS analysis; assay type: ADME, cell-based; conditions: mcf7, 24 h; in short: as §1
MCF7 [18] = experiment: Metabolic stability in human MCF7 cells assessed as cellular ceramide levels at up to 25 uM after 24 hrs by LC-MS/MS analysis; assay type: ADME, cell-based; conditions: mcf7, 24 h; in short: as §1
MCF7 [19] = experiment: Metabolic stability in human MCF7 cells assessed as cellular sphingosine levels at up to 25 uM after 24 hrs by LC-MS/MS analysis; assay type: ADME, cell-based; conditions: mcf7, 24 h; in short: as §1
MCF7 [20] = experiment: Metabolic stability in human MCF7 cells assessed as endogenous sphingosine levels at 10 uM after 24 hrs by LC-MS/MS analysis; assay type: ADME, cell-based; conditions: mcf7, 24 h; in short: as §1
MCF7 [21] = experiment: Metabolic stability in human MCF7 cells assessed as cellular dihydroceramide levels at up to 5 uM after 24 hrs by LC-MS/MS analysis; assay type: ADME, cell-based; conditions: mcf7, 24 h; in short: as §1

Structure (SMILES) | Stability (MCF7 [1]) | fold change (FC) (MCF7 [2]) | fold change (FC) (MCF7 [3]) | Stability (MCF7 [4]) | fold change (FC) (MCF7 [4]) | IC50 (MCF7 [5]) | fold change (FC) (MCF7 [6]) | fold change (FC) (MCF7 [7]) | fold change (FC) (MCF7 [8]) | fold change (FC) (MCF7 [9]) | fold change (FC) (MCF7 [10]) | Stability (MCF7 [16]) | Stability (MCF7 [17]) | Stability (MCF7 [18]) | Stability (MCF7 [19]) | also measured
CCCCCCCCCCCCCCC[C@@H](O)[C@H](CO)NC(=O)[C@@H](O)CCCC | Stable | 19 | 25 | Unstable | 16 | 12 µM | – | – | – | – | – | – | – | – | – | –
CCCCCCCCCCCCCCC[C@@H](O)[C@H](CO)NC(=O)CCCCC | Stable | 7 | 13 | – | 5 | 38 µM | – | – | – | – | – | – | – | – | – | Stability (MCF7 [11]): Stable
CCCCCCCCCCCCCCC[C@@H](O)[C@H](CO)NC(=O)[C@H](O)CCCC | Stable | – | – | Stable | – | 8 µM | – | – | – | – | – | – | – | – | – | Stability (MCF7 [3]): Stable; Stability (MCF7 [21]): Stable

Now from value to compound, other results behind:

Stability (MCF7 [1]) | fold change (FC) (MCF7 [2]) | fold change (FC) (MCF7 [3]) | Stability (MCF7 [4]) | fold change (FC) (MCF7 [4]) | IC50 (MCF7 [5]) | fold change (FC) (MCF7 [6]) | fold change (FC) (MCF7 [7]) | fold change (FC) (MCF7 [8]) | fold change (FC) (MCF7 [9]) | fold change (FC) (MCF7 [10]) | Stability (MCF7 [16]) | Stability (MCF7 [17]) | Stability (MCF7 [18]) | Stability (MCF7 [19]) | Structure (SMILES) | also measured
– | – | – | – | – | 12 µM | 80 | 40 | 20 | 5 | 0.2 | – | – | – | – | CCCCCCCCCCCCC/C=C/[C@@H](O)[C@H](CO)NC(=O)CCCCC | –
– | – | – | – | – | – | – | – | – | – | – | Stable | Stable | Stable | Stable | CCCCCCCCCCCCC/C=C/[C@@H](O)[C@H](CO)NC(=O)[C@H](O)CCCC | Stability (MCF7 [12]): Stable; fold change (FC) (MCF7 [13]): 5; fold change (FC) (MCF7 [14]): 3; fold change (FC) (MCF7 [15]): 1.7; Stability (MCF7 [20]): Stable
– | – | – | – | – | – | 30 | 20 | 7 | 4 | 2 | Stable | Stable | Stable | Stable | CCCCCCCCCCCCC/C=C/[C@@H](O)[C@H](CO)NC(=O)[C@@H](O)CCCC | –
